Assay outcomes: PubChem, several laboratories
Lipid droplet – hepatic lipid droplet formation modulation. AML12 mouse hepatocytes, oleate lipid droplets, BODIPY imaging. inhibition, % at 6.5 µM. hit rate 0.4% among 240,000. AID 1656;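 active means lipid droplet intensity inhibited by at least 50%, with more than 500 cells counted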
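Assay system: AML12 mouse liver cells | Compound dosing: One dose, 6.5 µM compound | Read-out basis: Droplet intensity reduction, % inhibition | Measured by: Fluorescence imaging, 20x objective, two fields per well | Schedule: Overnight treatment with compound plus oleate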
MC4R barr agon – human MC4R agonism via beta-arrestin | hit rate 0.98% among 360,000 | activation, % at 8.9 µM | AID 540308 | P32245 | U2OS MC4R beta-arrestin complementation, luminescence; percent of melanotan II response, DMSO zero;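 active means activation above a per-plate cutoff, the mean activation of sample wells on that plate plus 3 SD, cut at about 8% in these data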
Target sequence (P32245 whole entry, looked up): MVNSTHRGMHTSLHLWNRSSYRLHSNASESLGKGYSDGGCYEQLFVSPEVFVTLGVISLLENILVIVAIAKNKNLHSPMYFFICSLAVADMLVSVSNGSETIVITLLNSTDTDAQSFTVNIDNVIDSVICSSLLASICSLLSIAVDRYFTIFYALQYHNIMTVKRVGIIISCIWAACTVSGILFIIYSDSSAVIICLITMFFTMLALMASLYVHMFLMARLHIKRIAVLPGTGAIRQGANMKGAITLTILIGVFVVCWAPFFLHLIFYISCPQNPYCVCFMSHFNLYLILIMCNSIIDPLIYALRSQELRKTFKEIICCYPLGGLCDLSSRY
HTR2A ag – activates the mouse 5-HT2A serotonin receptor; P35363; CHO-K1 mHTR2A beta-arrestin complementation, luminescence; percent of 30 µM serotonin response; activation, % at 7.6 µM; hit rate 0.66% among 360,000;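 active means activation above a run cutoff, the mean activation of all tested compounds plus 3 SD, cut at about 14% in these data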
NTR1 agonist – NTR1 (human) agonism. hit rate 0.17% among 330,000. AID 493036. activation, % at 20 µM. NTR1-U2OS beta-arrestin-GFP spot imaging, agonist mode;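 active means activation at or above 40% of the spot to cytoplasm intensity ratio, with at least 20 cells analyzed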
MC4R antag cAMP – blocks human MC4R cAMP signaling. AID 540295. MC4R-expressing cells, MTII-stimulated cAMP, LANCE TR-FRET. hit rate 0.48% among 360,000. inhibition, % at 6.5 µM;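 active means inhibition above its plate's cutoff, the mean of tested wells on that plate plus 3 SD, cut at about 29% in these data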
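Material – human MC4R-expressing U2OS cells · Repeats – no replicates · Detection – TR-FRET with Eu-cAMP and labeled anti-cAMP, 671 nm · Times – compound 30 min, challenge 1 h, detection 1 h · Compound – single nominal compound dose of 6.5 µM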
PREPL inh – inhibitors of human prolyl oligopeptidase-like enzyme PREPL; Q4J6C6; recombinant PREPL, fluorescence polarization activity-based probe; inhibition, % at 5.96 µM; hit rate 0.68% among 320,000; AID 2751; in the data active means inhibition above about 43%
MC4R barr ag – human MC4R beta-arrestin agonism confirmation; shares compounds with MC4R barr agon; U2OS MC4R beta-arrestin recruitment, luminescence; scaled DMSO 0%, Melanotan II 100%; activation, % at 8.9 µM; hit rate 31% among 2,400;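 active means mean activation across replicates above the hit cutoff set in the earlier primary screen, cut at about 8% in these data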
MOR-DOR barr ag – OPRM1-OPRD1 heterodimer agonism counter-screen. shares compounds with MC4R barr agon. U2OS PathHunter beta-arrestin, beta-gal luminescence; percent of deltorphin B response, DMSO zero. activation, % at 9.2 µM. hit rate 5.8% among 2,400. AID 602194;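 active means mean activation across replicates exceeds the hit threshold derived in the earlier primary screen, cut at about 18% in these data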
A number is an active result; 0 = inactive; - = no result given. This is a sample that favours compounds with a hit; in the whole collection about 2.7% have one here.

SMILES	Lipid droplet	MC4R barr agon	HTR2A ag	NTR1 agonist	MC4R antag cAMP	PREPL inh	MC4R barr ag	MOR-DOR barr ag
CC(C)(C)c1ccc(CC(=O)N2CCC2(C)C(=O)N2CCCCC2)cc1 (stereo unspecified)	-	0	0	-	0	-	-	-
NC(Cc1ccc(Cl)cc1)c1csc(NC(=O)Nc2ccccc2-c2ccccc2)n1 (stereo unspecified)	-	19.3	0	-	0	-	11.3	0
COC(=O)CCC(=O)OC1(C)C(=O)C2=COC(c3ccc(OC)cc3)=CC2=C(Br)C1=O (stereo unspecified)	-	-	-	0	-	0	-	-
COc1cc(/C=C/C(=O)/C=C(O)/C=C/c2ccc(O)c(OC)c2)ccc1O	-	12	0	0	0	0	12	0
COc1cc(OC)c(/C=N/NC(N)=S)cc1Br	0	0	0	0	0	0	-	-
Cc1[nH]c(=S)c(C#N)c(C)c1CC(=O)c1ccc(Br)cc1	0	0	0	0	0	0	-	-
O=C(COC(=O)/C=C/c1cccc(Cl)c1)Nc1ccc(N2CCOCC2)cc1	-	9.8	0	0	0	0	0	0
Cc1ccc(C)c(OCC(=O)NCC2COc3ccccc3O2)c1 (stereo unspecified)	-	0	0	0	0	0	-	-
O=C(COc1ccc(S(=O)(=O)NC2CCCCC2)cc1Cl)N1CCN(c2ccccc2)CC1	0	0	0	0	0	0	-	-
CC1(C(=O)NCc2ccccc2Br)CCN1Cc1ccc(-c2ccccc2)o1 (stereo unspecified)	-	0	0	-	0	-	-	-
N#C/C(=C\c1ccc[nH]1)C(=O)Nc1ccccc1F	0	0	0	0	0	-	-	-
CCC(=O)NC(=S)Nc1ccc(NC(=O)c2ccc(C)c([N+](=O)[O-])c2)cc1	0	10.8	0	0	0	0	0	0
COc1ccc(/C=N/NC(=O)c2ccc(COc3ccccc3Cl)o2)cc1	-	9.9	0	0	0	0	0	0
S=c1nccc(-c2ccc3c(c2)CCO3)[nH]1	0	0	0	0	0	0	-	-
N#Cc1ccc(-c2ccc(OCC(=O)NCC(=O)Nc3ccc(F)c(F)c3F)cc2)cc1	0	18.0	0	0	0	0	0	0
COc1ccc(-c2nnc(SCC(=O)Nc3cccc(Cl)c3)o2)cc1	-	15.5	0	0	0	0	0	0
CN1C(=O)/C(=C/c2cc3c(cc2Br)OCO3)NC1=S	0	11	0	0	0	0	0	0
O=C1/C(=C/c2ccc(F)cc2)SC(=S)N1Nc1ncc(C(F)(F)F)cc1Cl	0	9.9	0	0	0	0	0	0
O=S(=O)(N1CCCCCC1)N1CCN(S(=O)(=O)N2CCOCC2)CC1	0	0	0	0	0	0	-	-
CCOc1ccc(C(=O)Nc2ccc(NC(=O)c3ccccc3)c(C)c2)cc1[N+](=O)[O-]	0	11.9	0	0	0	-	0	0
CCOC(=O)c1ccc(NC(=O)CSc2nnc(COc3ccccc3)n2C)cc1	0	11	0	0	0	0	0	0
Cc1ccc(C(=O)N/N=C\c2cc3c(cc2Br)OCO3)s1	0	12.1	0	0	0	0	10.4	0
COc1ccc(-c2cc(C(=O)Nc3ccccc3SC)no2)cc1	0	0	0	0	0	0	-	-
Nc1c(N=Nc2ccccc2F)c(=O)[nH]n1-c1ccccc1	-	0	0	0	0	0	-	-
Cc1ccc2cn[nH]c2c1[N+](=O)[O-]	0	0	0	0	0	0	-	-
SMILES	Lipid droplet	MC4R barr agon	HTR2A ag	NTR1 agonist	MC4R antag cAMP	PREPL inh	MC4R barr ag	MOR-DOR barr ag
O=C1/C(=C\c2ccccn2)SC(=S)N1Nc1ncc(C(F)(F)F)cc1Cl	-	0	0	0	0	0	-	-
COc1ccc(S(=O)(=O)N(Cc2ccccc2)Cc2nc3ccccc3c(=O)[nH]2)cc1	-	0	0	0	0	0	-	-
Cc1ccc(NC(=C(C#N)C#N)c2ccccc2)cc1	-	0	0	-	0	-	-	-
CCc1nc2ccc(C(=O)Nc3ccc(C(=O)N(C)C)cc3)cn2c1N(C)CCCc1ccccc1	-	0	0	-	0	-	-	-
O=C(NC(=S)NCCC1=CCCCC1)c1ccc(Br)o1	0	0	0	0	0	0	-	-
COc1ccc(Cl)cc1NC(=O)Cc1c(F)cccc1Cl	0	15	0	0	0	0	0	0
CC(=O)Nc1cc(-c2cccnc2)cn2c(-c3cccc(C(F)(F)F)c3)cnc12	-	28	0	-	0	-	29	0
O=C(Nc1cc(N2CCOCC2)ncn1)Nc1cccc2ccccc12	0	21.6	0	0	0	0	0	0
O=C(Nc1nnc(COc2ccccc2F)s1)Nc1ccccc1F	0	12.0	0	0	0	0	0	0
COc1cc2nc(N3CCN(c4cc(C)ccc4C)CC3)nc(N)c2cc1OC	0	12.1	0	0	0	0	9.8	20.7
O=C(c1ccc(COc2ccc(Br)cc2)o1)N1N=C(C(F)F)CC1(O)C(F)F (stereo unspecified)	0	11.0	0	0	0	0	22.3	0
COCCN(C(=O)CNC(=O)c1ccco1)C(C(=O)NC1CCCC1)c1ccccc1F (stereo unspecified)	0	0	0	0	0	0	-	-
Cn1cccc1/C=N\NC(=O)Cc1ccc(Br)c2ccccc12	0	17	0	0	0	0	0	0
Cc1ccc(Cl)cc1-c1cc(C(=O)NCC2CCCCC2)[nH]n1	-	0	0	-	0	-	-	-
O=C(c1ccco1)N1CCN(c2ccc(Cl)cc2)CC1	0	0	0	0	0	0	-	-
Cc1cc(N2CCN(c3nc(-c4ccc([N+](=O)[O-])cc4)cs3)CC2)c2ccccc2n1	0	18.5	0	0	0	0	11.1	0
COc1ccc2nc(NC(=O)c3ccc(F)cc3)sc2c1	0	13	0	0	0	0	0	0
CCC(C)c1ccccc1OCCn1ccnc1 (stereo unspecified)	0	0	0	0	0	0	-	-
COc1ccccc1/C=C/C(=O)Nc1nc(N)n(-c2ccccc2)n1	0	0	0	0	0	0	-	-
COc1ccc(OCC(=O)Nc2cccc(NC(=O)COc3ccc(OC)cc3)n2)cc1	0	13.4	0	0	0	0	0	25.8
CN(C)CCN(C(=O)c1ccc(S(=O)(=O)N2CCCC2)cc1)c1nc2ccc(Br)cc2s1	0	0	0	0	0	0	-	-
CCCNC(=O)NC(=O)CSc1nnc(-c2c[nH]c3ccccc23)o1	0	0	0	0	0	0	-	-
CCOC(=O)C1=C(C)N(C)C(=S)NC1c1c(OCC)ccc2ccccc12 (stereo unspecified)	0	21	0	0	0	0	0	0
O=C(COC(=O)c1ccccc1)NCc1ccco1	-	0	0	0	0	0	-	-
O=C(Nc1ccc(-c2nc3c(ccc4ccccc43)o2)cc1)c1ccco1	0	15.3	0	0	0	0	0	0
COc1ccc(/C=N/NC(=O)c2ccc(COc3ccccc3Cl)o2)c(OC)c1C	0	17	0	0	0	0	18	0
